From ChEMBL document CHEMBL4477166, “18β-Glycyrrhetinic Acid Derivatives Possessing a Trihydroxylated A Ring Are Potent Gram-Positive Antibacterial Agents” (2016)
Converted amounts (≈) assume the structure as drawn. The source made the active and inactive calls. The calls are words filed in the database; no cut-off is given here.

What was measured:
[1] = tested on: Staphylococcus aureus; test: Down regulation of mecA gene in methicillin-resistant Staphylococcus aureus at 0.5 times MIC by qRT-PCR analysis relative to control; type: functional, organism-based
Procedure, shortened: (§1)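 MRSA grown in broth containing either 0.5 × MIC of test compound or vehicle alone. Cells harvested at exponential phase (OD₆₂₀ = 0.4). Total RNA reverse-transcribed, then SYBR-based real-time PCR run. Relative expression computed by the 2^−ΔΔCT method against the vehicle control or the parent-acid-treated group. Mean ± SEM, n = 3; significance set at p < 0.05.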

[2] = tested on: Staphylococcus aureus; test: Antibacterial activity against Staphylococcus aureus ATCC 25923 at 0.5 times MIC by time-kill analysis; type: functional, organism-based
Procedure, shortened: (§2)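 Time-kill in LB at 37 °C. B. subtilis or S. aureus suspensions were set at 5 × 10⁵ CFU/mL and exposed to 0.5×, 1×, 2× and 4× MIC alongside negative and positive controls. Samples of 1 mL were taken at 0, 2, 4, 6, 8, 12 and 24 h, serially diluted and plated for viable counts, and survival was calculated. Three repeats.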

[3] = tested on: Bacillus subtilis; test: Upregulation of ykuD expression in Bacillus subtilis ATCC 6051 at 0.5 times MIC by qRT-PCR analysis; type: functional, organism-based
Procedure, shortened: (§3)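 Bacteria were grown in broth with compound at 0.5 × MIC or vehicle to exponential phase (OD620 = 0.4) and then pelleted. Total RNA was reverse-transcribed, and SYBR-based real-time PCR was run against housekeeping genes. Relative expression versus control was calculated by 2^−ΔΔCT. Mean ± SEM, n = 3, significance at p < 0.05.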

[4] = tested on: Bacillus subtilis; test: Antibacterial activity against Bacillus subtilis ATCC 6051 by microdilution assay; type: functional
Procedure, shortened: (§4)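 Turbidimetric broth microdilution. Log-phase cells were washed and resuspended in broth (LB at 37 °C for B. subtilis and S. aureus; oat bran broth at 28 °C for S. scabies) and seeded at 1 × 10⁵ CFU/mL. Twofold serial dilutions were made with DMSO ≤1% (v/v). A620 was read, then plates were incubated with vigorous shaking. MIC was the lowest concentration with no apparent growth versus vehicle-only medium without cells. Run in triplicate.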

[5] = tested on: Bacillus subtilis; test: Upregulation of yhdT expression in Bacillus subtilis ATCC 6051 at 0.5 times MIC by qRT-PCR analysis relative to control; type: functional, organism-based; procedure, shortened: as §3
[6] = tested on: Pseudomonas aeruginosa; test: Antibacterial activity against multi-drug resistant Pseudomonas aeruginosa at 100 uM measured after 5 to 6 hrs by microdilution assay; type: functional, organism-based
Procedure, shortened: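 Log-phase cells seeded at 1 × 10⁵ CFU/mL. Single-dose screen at 100 μM, with DMSO cosolvent at most 1% v/v. Growth measured turbidimetrically at 620 nm, before and after incubation with vigorous shaking.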

[7] = tested on: Bacillus subtilis; test: Antibacterial activity against Bacillus subtilis ATCC 6051 at 0.5 times MIC by time-kill analysis; type: functional, organism-based; procedure, shortened: as §2
[8] = tested on: Staphylococcus aureus; test: Increase in fmhB expression in Staphylococcus aureus at 0.5 times MIC by qRT-PCR analysis relative to 18-beta-glycyrrhetinic acid; type: functional, organism-based; procedure, shortened: as §3
[9] = tested on: Bacillus subtilis; test: Antibacterial activity against Bacillus subtilis ATCC 6051 by time-kill analysis; type: functional, organism-based; procedure, shortened: as §2
[10] = tested on: Staphylococcus aureus; test: Effect on lytM expression in Staphylococcus aureus ATCC 25923 at 0.5 times MIC by qRT-PCR analysis; type: functional, organism-based; procedure, shortened: as §3
[11] = tested on: Staphylococcus aureus; test: Down regulation of mecA gene in methicillin-resistant Staphylococcus aureus at 0.5 times MIC by qRT-PCR analysis relative to 18-beta-glycyrrhetinic acid; type: functional, organism-based; procedure, shortened: as §1
[12] = tested on: Streptomyces scabiei; test: Antibacterial activity against Streptomyces scabiei CGMCC4.7610246 by microdilution assay; type: functional; procedure, shortened: as §4
[13] = tested on: Staphylococcus aureus; test: Inhibition of hla expression in methicillin-resistant Staphylococcus aureus at 0.5 times MIC by qRT-PCR analysis relative to control; type: functional, organism-based; procedure, shortened: as §1
[14] = tested on: Streptomyces scabiei; test: Antibacterial activity against Streptomyces scabiei CGMCC4.7610246 by time-kill analysis; type: functional, organism-based
Procedure, shortened: (§5)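 Killing kinetics for S. scabies in oat bran broth at 28 °C, starting at 5 × 10⁵ CFU/mL. Exposure was 0.5×, 1×, 2× or 4× MIC, with negative and positive controls. Samples of 1 mL were withdrawn at 0, 4, 8, 16, 24 and 36 h, serially diluted and plated, and survival was calculated from colony counts. Performed in triplicate.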

[15] = tested on: Pseudomonas aeruginosa; test: Antibacterial activity against Pseudomonas aeruginosa at 100 uM measured after 5 to 6 hrs by microdilution assay; type: functional, organism-based
[16] = tested on: Bacillus subtilis; test: Reduction in mmD expression in Bacillus subtilis ATCC 6051 at 0.5 times MIC by qRT-PCR analysis relative to control; type: functional, organism-based; procedure, shortened: as §3
[17] = tested on: Staphylococcus aureus; test: Antibacterial activity against Staphylococcus aureus ATCC 25923 by microdilution assay; type: functional; procedure, shortened: as §4
[18] = tested on: Staphylococcus aureus; test: Antibacterial activity against methicillin-resistant Staphylococcus aureus by microdilution assay; type: functional
Procedure, shortened: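 Log-phase cells seeded at 1 × 10⁵ CFU/mL. Twofold serial dilutions made in broth with DMSO cosolvent, at most 1% v/v. Turbidity read at 620 nm before and after incubation with vigorous shaking. MIC is the lowest concentration with no apparent growth versus the medium-plus-vehicle control. Run in triplicate.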

[19] = tested on: Staphylococcus aureus; test: Increase in fmhB expression in Staphylococcus aureus ATCC 25923 at 0.5 times MIC by qRT-PCR analysis relative to control; type: functional, organism-based; procedure, shortened: as §3
[20] = tested on: Escherichia coli; test: Antibacterial activity against Escherichia coli at 100 uM measured after 5 to 6 hrs by microdilution assay; type: functional, organism-based
[21] = tested on: Staphylococcus aureus; test: Reduction in narG expression in Staphylococcus aureus ATCC 25923 at 0.5 times MIC by qRT-PCR analysis relative to control; type: functional, organism-based; procedure, shortened: as §3
[22] = tested on: Staphylococcus aureus; test: Inhibition of seaR expression in methicillin-resistant Staphylococcus aureus at 0.5 times MIC by qRT-PCR analysis relative to control; type: functional, organism-based; procedure, shortened: as §1
[23] = tested on: Staphylococcus aureus; test: Increase in fmhB expression in methicillin-resistant Staphylococcus aureus at 0.5 times MIC by qRT-PCR analysis relative to control; type: functional, organism-based; procedure, shortened: as §1
[24] = tested on: Bacillus subtilis; test: Upregulation of yqhB expression in Bacillus subtilis ATCC 6051 at 0.5 times MIC by qRT-PCR analysis relative to control; type: functional, organism-based; procedure, shortened: as §3
[25] = tested on: Bacillus subtilis; test: Upregulation of lytF expression in Bacillus subtilis ATCC 6051 at 0.5 times MIC by qRT-PCR analysis; type: functional, organism-based; procedure, shortened: as §3
[26] = tested on: Staphylococcus aureus; test: Increase in fmhB expression in Staphylococcus aureus ATCC 25923 at 0.5 times MIC by qRT-PCR analysis relative to 18-beta-glycyrrhetinic acid; type: functional, organism-based; procedure, shortened: as §3
[27] = tested on: Staphylococcus aureus; test: Reduction in narG expression in methicillin-resistant Staphylococcus aureus at 0.5 times MIC by qRT-PCR analysis relative to control; type: functional, organism-based; procedure, shortened: as §1
[28] = tested on: Streptomyces scabiei; test: Antibacterial activity against Streptomyces scabiei CGMCC4.7610246 at 0.5 times MIC by time-kill analysis; type: functional, organism-based; procedure, shortened: as §5
[29] = tested on: Staphylococcus aureus; test: Antibacterial activity against Staphylococcus aureus ATCC 25923 by time-kill analysis; type: functional, organism-based; procedure, shortened: as §2
[30] = tested on: Staphylococcus aureus; test: Upregulation of hla expression in Staphylococcus aureus ATCC 25923 at 0.5 times MIC by qRT-PCR analysis relative to control; type: functional, organism-based; procedure, shortened: as §3
[31] = tested on: Staphylococcus aureus; test: Upregulation of seaR expression in Staphylococcus aureus ATCC 25923 at 0.5 times MIC by qRT-PCR analysis relative to control; type: functional, organism-based; procedure, shortened: as §3
[32] = tested on: Staphylococcus aureus; test: Inhibition of lytM expression in methicillin-resistant Staphylococcus aureus at 0.5 times MIC by qRT-PCR analysis; type: functional, organism-based; procedure, shortened: as §1

CCOC(=O)[C@@]1(C)CC[C@]2(C)CC[C@]3(C)C(=CC[C@@H]4[C@@]5(C)[C@@H](O)[C@H](O)[C@H](O)C(C)(C)[C@@H]5CC[C@]43C)[C@@H]2C1
Activity [1]: Active | Activity [2]: inactive | Activity [3]: Active | MIC [4]: 2 µg/mL (≈ 3.87 µM) | Activity [5]: Active | Activity [6]: inactive | Activity [7]: inactive | Activity [8]: Active | Activity [9]: Dose-dependent effect | Activity [10]: inactive | Activity [11]: Active | MIC [12]: 4.1 µg/mL (≈ 7.93 µM) | inhibition [13]: Active | Activity [14]: Dose-dependent effect | Activity [15]: inactive | Activity [16]: Active | MIC [17]: 1 µg/mL (≈ 1.94 µM) | MIC [18]: 1 µg/mL (≈ 1.94 µM) | Activity [19]: Active | Activity [20]: inactive | Activity [21]: Active | inhibition [22]: Active | Activity [23]: Active | Activity [24]: Active | Activity [25]: Active | Activity [26]: Active | Activity [27]: Active | Activity [28]: inactive | Activity [29]: Dose-dependent effect | Activity [30]: Active | Activity [31]: Active | inhibition [32]: Active
